What is called pIC50 is the negative decadic logarithm of the IC50, by convention in mol/L.

The results in this text go back to ChEMBL document CHEMBL4130447, “A Bis-benzopyrroloisoquinoline Alkaloid Incorporating a Cyclobutane Core and a Chlorophenanthroindolizidine Alkaloid with Cytotoxic Activity from Ficus fistulosa var. tengerensis” (J Nat Prod, 2017).

Structures are written as SMILES. pIC50: −log10 of the molar value.

Assay [1] has as its system MCF7. In words: Cytotoxicity against human MCF7 cells assessed as decrease in cell viability after 72 hrs by CellTiter-Glo luminescence assay. The format is functional, cell-based. Particulars: MCF7, 72 h. The gist of the method: (§1)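 Breast cancer lines were maintained in RPMI 1640 with 10% FBS and pen/strep at 37 °C and 5% CO2. Cells were plated at 1000/well, allowed 24 h, then treated 72 h with agents at 1.5–100 μM (diluted in phosphate buffer from a 100 mM DMSO stock). Paclitaxel at 0.01–10 μM served as the reference. Luminescent ATP read-out was used, with IC50 computed relative to 0.1% DMSO controls.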
A general note: Cellular ATP, detected with luciferase, serves as a proxy for viable cell number.

For assay [2], the system named is MDA-MB-468. As to the kind of experiment: Cytotoxicity against human MDA-MB-468 cells assessed as decrease in cell viability after 72 hrs by CellTiter-Glo luminescence assay. The assay is classed as functional, cell-based. The following applies: MDA-MB-468, 72 h. An outline of the steps: as §1
Assay [3] deals with MCF-10A. As to the kind of experiment: Cytotoxicity against human MCF10A cells assessed as decrease in cell viability after 72 hrs by CellTiter-Glo luminescence assay. The format is cell-based. The gist of the method: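 MCF10A (non-tumorigenic breast epithelial) cells were grown with 5% horse serum, 20 ng/mL EGF, 0.5 μg/mL hydrocortisone, 10 μg/mL insulin, and pen/strep at 37 °C and 5% CO2. Cells were seeded at 1000/well for 24 h, then exposed 72 h to 1.5–100 μM test agent diluted in phosphate buffer from a 100 mM DMSO stock. Viability was read by ATP luminescence. IC50 was calculated versus 0.1% DMSO-treated cells.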

The test system of assay [4] is MDA-MB-231. In words: Cytotoxicity against human MDA-MB-231 cells assessed as decrease in cell viability after 72 hrs by CellTiter-Glo luminescence assay. The format is functional, cell-based. The following applies: MDA-MB-231, 72 h. The gist of the method:
as §1

Consider `COc1cc2cc([C@@H]3[C@H](C(C)=O)[C@@H](C(C)=O)[C@@H]3c3cc4cc(OC)c(OC)cc4c4c3CN3CCC[C@@H]3C4)c3c(c2cc1OC)C[C@@H]1CCCN1C3`, for which the negative-log IC50 (pIC50) in assay [1] was under 5.00; in assay [2], 5.13; in assay [3], under 5.00; in assay [4], under 5.00.

Consider `CC(=O)O[C@H]1C(=O)[C@@]2(C)[C@H]([C@H](OC(=O)c3ccccc3)[C@]3(O)C[C@H](OC(=O)[C@H](O)[C@@H](NC(=O)c4ccccc4)c4ccccc4)C(C)=C1C3(C)C)[C@]1(OC(C)=O)CO[C@@H]1C[C@@H]2O` [PACLITAXEL], for which the negative-log IC50 (pIC50) was 8.06 in assay [1], 8.21 in assay [2], 8.24 in assay [3] and 7.23 in assay [4].

As for `COc1cc2cc([C@@H]3[C@@H](C(C)=O)[C@H](C(C)=O)[C@@H]3c3cc4cc(OC)c(OC)cc4c4c3CN3CCC[C@@H]3C4)c3c(c2cc1OC)C[C@@H]1CCCN1C3`, the pIC50 in assay [1], in assay [2], in assay [3] and in assay [4] was under 5.00 each time.

In the case of `COc1cc2cc(C3C(C(C)=O)C(C(C)=O)C3c3cc4cc(OC)c(OC)cc4c4c3CN3CCCC3C4)c3c(c2cc1OC)CC1CCCN1C3` (racemic), the pIC50 in assay [1], in assay [2], in assay [3] and in assay [4] was under 5.00 throughout.

Consider `COc1cc2c3c(c4ccc(OC)c(Cl)c4c2cc1OC)CN1CCCC1C3` (racemic), for which the negative-log IC50 (pIC50) in assay [1] was 6.04; in assay [2] it was 7.42; in assay [3], 4.97; in assay [4], 6.32.

Turning to `COc1cc2cc(CO)c3c(c2cc1OC)CC1CCCN1C3` (racemic), the pIC50 in assay [1], in assay [2], in assay [3] and in assay [4] was under 5.00 in each case.
